Data on three compounds can be found in ChEMBL document CHEMBL5653631, “A Potent and Selective ULK1 Inhibitor Suppresses Autophagy and Sensitizes Cancer Cells to Nutrient Stress” (iScience, 2018).

Assay [1] concerns the target Dual specificity protein kinase CLK3 (Homo sapiens) (UniProt P49761). Briefly: Inhibition of human recombinant CLK3 at 40 nM in presence of ATP by radiometric assay relative to control.
The target in assay [2] is T1, Serine/threonine-protein kinase Nek9 (Homo sapiens) (UniProt Q8TD19).
T1 sequence (whole entry): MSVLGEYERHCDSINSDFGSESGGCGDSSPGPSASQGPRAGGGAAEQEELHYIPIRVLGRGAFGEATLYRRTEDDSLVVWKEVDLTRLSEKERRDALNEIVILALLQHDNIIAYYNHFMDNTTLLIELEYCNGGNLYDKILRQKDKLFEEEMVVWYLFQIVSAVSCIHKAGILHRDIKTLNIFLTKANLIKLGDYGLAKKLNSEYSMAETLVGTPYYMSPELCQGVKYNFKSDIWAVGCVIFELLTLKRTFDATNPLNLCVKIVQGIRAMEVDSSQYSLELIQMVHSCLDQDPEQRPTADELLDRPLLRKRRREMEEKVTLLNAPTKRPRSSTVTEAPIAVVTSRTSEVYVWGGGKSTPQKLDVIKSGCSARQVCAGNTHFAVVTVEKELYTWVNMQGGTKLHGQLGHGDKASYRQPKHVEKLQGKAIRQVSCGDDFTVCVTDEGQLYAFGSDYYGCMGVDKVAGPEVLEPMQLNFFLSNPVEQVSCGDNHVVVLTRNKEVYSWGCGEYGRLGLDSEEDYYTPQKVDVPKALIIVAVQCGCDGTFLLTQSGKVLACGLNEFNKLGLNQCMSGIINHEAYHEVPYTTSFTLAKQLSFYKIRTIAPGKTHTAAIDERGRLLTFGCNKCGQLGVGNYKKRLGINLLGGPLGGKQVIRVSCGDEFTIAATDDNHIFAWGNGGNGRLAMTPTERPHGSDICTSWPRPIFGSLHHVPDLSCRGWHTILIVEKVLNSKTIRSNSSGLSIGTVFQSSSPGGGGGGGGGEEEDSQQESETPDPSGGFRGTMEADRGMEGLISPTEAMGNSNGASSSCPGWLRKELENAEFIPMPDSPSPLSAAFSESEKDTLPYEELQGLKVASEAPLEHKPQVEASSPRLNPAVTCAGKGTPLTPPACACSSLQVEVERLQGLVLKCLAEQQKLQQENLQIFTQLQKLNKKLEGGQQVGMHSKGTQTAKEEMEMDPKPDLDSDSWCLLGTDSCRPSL
Briefly: Inhibition of human recombinant NEK9 at 40 nM in presence of ATP by radiometric assay relative to control.

Assay [3] addresses T2, Myotonin-protein kinase (Homo sapiens) (UniProt Q09013).
T2 sequence (whole entry): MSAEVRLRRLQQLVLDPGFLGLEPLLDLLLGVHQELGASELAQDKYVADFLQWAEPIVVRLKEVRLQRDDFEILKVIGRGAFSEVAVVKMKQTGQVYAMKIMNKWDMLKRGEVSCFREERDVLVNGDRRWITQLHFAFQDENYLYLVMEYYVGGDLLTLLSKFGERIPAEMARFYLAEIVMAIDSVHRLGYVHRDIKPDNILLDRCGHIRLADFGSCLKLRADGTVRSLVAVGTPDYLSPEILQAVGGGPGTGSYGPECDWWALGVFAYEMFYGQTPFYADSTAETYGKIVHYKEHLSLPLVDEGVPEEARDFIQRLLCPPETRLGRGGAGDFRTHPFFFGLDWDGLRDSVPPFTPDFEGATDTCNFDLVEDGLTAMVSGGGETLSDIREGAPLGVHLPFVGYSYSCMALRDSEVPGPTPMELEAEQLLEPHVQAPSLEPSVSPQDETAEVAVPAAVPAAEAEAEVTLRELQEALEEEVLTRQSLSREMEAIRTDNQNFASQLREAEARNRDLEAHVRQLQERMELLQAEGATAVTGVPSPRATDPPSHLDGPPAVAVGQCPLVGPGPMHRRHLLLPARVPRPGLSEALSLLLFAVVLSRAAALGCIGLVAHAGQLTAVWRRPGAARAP
Briefly: Inhibition of human recombinant DMPK1 at 40 nM related to control ULK1.

Assay [4] addresses Tyrosine-protein kinase Fer (Homo sapiens) (UniProt P16591). Briefly: Inhibition of human recombinant FER at 40 nM related to control ULK1.
Assay [5] deals with T3, Aurora kinase C (Homo sapiens) (UniProt Q9UQB9).
T3 sequence (whole entry): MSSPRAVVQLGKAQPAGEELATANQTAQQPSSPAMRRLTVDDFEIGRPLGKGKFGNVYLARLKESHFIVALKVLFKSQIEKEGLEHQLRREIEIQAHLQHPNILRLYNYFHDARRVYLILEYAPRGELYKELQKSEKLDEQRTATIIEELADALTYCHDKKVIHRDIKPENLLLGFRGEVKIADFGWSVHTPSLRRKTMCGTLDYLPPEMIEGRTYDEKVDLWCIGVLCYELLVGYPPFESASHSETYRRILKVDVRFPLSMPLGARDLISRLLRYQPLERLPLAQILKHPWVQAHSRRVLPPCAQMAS
Briefly: Inhibition of human recombinant AurC at 500 nM in presence of ATP by radiometric assay relative to control. In outline: (§1)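 Part of a radiometric in vitro activity panel of 327 recombinant human kinases. Each kinase was tested in duplicate at one inhibitor concentration. Activity remaining was expressed as a percentage of the vehicle control, and percent inhibition was taken as 100 minus that value.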

For assay [6], the target named is Receptor-type tyrosine-protein kinase FLT3 (Homo sapiens) (UniProt P36888). Briefly: Inhibition of human recombinant FLT3 at 500 nM in presence of ATP by radiometric assay relative to control.
Sequence of Receptor-type tyrosine-protein kinase FLT3 (Homo sapiens) (P36888 whole entry): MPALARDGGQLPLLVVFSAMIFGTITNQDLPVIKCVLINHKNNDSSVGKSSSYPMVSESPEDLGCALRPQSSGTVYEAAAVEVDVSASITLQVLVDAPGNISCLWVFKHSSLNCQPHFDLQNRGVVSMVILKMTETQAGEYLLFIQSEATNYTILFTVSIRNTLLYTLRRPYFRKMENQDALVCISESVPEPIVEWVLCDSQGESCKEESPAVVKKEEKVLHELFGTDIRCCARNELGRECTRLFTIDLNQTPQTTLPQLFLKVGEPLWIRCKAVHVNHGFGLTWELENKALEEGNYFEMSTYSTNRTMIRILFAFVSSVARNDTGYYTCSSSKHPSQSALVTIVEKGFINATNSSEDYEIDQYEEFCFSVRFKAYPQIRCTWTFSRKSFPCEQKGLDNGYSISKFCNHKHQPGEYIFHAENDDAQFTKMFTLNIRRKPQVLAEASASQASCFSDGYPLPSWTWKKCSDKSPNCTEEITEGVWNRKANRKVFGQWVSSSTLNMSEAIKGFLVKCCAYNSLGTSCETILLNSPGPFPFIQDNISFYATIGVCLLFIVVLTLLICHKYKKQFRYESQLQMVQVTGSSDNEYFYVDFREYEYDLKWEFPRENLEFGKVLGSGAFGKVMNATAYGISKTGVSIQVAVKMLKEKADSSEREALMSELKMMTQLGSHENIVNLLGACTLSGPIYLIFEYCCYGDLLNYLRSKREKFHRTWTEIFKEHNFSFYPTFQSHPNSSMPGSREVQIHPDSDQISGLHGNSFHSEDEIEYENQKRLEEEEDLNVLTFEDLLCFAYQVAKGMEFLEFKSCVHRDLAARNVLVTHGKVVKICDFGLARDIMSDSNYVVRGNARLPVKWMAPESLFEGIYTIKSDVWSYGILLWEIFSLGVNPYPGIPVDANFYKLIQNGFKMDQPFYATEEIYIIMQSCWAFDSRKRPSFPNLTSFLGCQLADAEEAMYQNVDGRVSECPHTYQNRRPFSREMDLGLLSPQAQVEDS
In assay [7] the target is Mitogen-activated protein kinase 14 (Homo sapiens) (UniProt Q16539). Briefly: Inhibition of human recombinant p38alpha at 500 nM related to control ULK1.
Sequence of Mitogen-activated protein kinase 14 (Homo sapiens) (Q16539 whole entry): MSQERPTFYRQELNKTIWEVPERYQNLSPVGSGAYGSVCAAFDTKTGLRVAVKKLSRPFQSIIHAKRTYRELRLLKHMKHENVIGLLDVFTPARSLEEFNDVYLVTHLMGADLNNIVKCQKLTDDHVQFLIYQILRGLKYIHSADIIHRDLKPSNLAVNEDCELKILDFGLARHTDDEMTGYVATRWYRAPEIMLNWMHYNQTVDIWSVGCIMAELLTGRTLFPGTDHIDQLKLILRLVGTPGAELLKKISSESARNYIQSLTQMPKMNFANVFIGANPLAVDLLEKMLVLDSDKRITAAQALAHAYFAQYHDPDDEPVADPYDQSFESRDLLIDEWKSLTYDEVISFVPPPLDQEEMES
For assay [8], the target named is Bone morphogenetic protein receptor type-1B (Homo sapiens) (UniProt O00238). Briefly: Inhibition of human recombinant BMPR1B at 15 nM in presence of ATP by radiometric assay relative to control. In outline:
as §1

The target of assay [9] is Serine/threonine-protein kinase 38-like (Homo sapiens) (UniProt Q9Y2H1). Briefly: Inhibition of human recombinant NDR2 at 15 nM in presence of ATP by radiometric assay relative to control.
Sequence of Serine/threonine-protein kinase 38-like (Homo sapiens) (Q9Y2H1 2-464 limits assumed): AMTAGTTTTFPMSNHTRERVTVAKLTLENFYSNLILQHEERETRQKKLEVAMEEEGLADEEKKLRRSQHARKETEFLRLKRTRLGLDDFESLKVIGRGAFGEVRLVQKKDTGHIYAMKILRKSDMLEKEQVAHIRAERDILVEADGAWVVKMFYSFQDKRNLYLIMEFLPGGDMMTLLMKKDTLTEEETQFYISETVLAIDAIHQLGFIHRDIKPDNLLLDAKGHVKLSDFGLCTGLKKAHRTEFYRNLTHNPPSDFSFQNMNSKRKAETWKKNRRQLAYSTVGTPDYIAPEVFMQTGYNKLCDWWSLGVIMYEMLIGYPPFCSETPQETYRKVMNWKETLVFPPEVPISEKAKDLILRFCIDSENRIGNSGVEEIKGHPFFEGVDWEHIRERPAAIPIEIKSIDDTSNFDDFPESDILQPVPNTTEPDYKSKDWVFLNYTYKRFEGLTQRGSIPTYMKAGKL
Assay [10] concerns the target Tyrosine-protein kinase SYK (Homo sapiens) (UniProt P43405). Briefly: Inhibition of human recombinant SYK at 15 nM in presence of ATP by radiometric assay relative to control.

Sequence of Dual specificity protein kinase CLK3 (Homo sapiens) (P49761 whole entry, looked up): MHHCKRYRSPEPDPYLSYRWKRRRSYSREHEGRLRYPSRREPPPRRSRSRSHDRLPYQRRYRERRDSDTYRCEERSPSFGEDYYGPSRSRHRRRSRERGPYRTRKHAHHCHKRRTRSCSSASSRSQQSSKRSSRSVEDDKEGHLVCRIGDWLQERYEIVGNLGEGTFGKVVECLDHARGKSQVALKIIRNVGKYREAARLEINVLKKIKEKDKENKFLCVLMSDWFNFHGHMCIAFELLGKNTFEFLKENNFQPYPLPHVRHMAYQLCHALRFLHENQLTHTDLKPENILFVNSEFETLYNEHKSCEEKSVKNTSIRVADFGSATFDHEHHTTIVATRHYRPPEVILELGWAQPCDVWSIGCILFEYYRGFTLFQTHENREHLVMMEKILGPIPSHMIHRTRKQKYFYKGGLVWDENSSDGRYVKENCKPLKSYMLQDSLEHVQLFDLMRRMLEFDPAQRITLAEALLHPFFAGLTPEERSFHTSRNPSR
Sequence of Tyrosine-protein kinase Fer (Homo sapiens) (P16591 whole entry, looked up): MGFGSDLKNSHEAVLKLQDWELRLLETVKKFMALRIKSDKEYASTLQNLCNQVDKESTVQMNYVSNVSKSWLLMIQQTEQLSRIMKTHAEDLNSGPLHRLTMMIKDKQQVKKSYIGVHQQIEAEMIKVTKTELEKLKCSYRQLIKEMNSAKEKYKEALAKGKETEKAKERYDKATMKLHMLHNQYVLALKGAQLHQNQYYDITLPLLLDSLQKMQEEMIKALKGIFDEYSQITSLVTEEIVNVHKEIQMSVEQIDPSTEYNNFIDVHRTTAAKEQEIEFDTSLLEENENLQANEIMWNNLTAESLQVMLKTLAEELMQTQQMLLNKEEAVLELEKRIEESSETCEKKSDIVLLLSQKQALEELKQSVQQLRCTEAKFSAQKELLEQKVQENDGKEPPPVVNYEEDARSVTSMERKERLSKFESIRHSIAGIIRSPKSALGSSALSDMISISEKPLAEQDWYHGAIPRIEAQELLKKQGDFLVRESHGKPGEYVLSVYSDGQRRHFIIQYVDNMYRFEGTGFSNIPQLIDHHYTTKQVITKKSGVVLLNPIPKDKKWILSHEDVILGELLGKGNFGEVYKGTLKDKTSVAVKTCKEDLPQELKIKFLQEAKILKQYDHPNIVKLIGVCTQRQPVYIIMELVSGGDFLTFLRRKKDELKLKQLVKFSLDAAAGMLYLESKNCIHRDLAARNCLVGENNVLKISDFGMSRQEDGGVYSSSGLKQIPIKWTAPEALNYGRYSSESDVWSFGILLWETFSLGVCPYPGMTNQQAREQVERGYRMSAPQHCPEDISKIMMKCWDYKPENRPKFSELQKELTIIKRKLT
Sequence of Bone morphogenetic protein receptor type-1B (Homo sapiens) (O00238 whole entry): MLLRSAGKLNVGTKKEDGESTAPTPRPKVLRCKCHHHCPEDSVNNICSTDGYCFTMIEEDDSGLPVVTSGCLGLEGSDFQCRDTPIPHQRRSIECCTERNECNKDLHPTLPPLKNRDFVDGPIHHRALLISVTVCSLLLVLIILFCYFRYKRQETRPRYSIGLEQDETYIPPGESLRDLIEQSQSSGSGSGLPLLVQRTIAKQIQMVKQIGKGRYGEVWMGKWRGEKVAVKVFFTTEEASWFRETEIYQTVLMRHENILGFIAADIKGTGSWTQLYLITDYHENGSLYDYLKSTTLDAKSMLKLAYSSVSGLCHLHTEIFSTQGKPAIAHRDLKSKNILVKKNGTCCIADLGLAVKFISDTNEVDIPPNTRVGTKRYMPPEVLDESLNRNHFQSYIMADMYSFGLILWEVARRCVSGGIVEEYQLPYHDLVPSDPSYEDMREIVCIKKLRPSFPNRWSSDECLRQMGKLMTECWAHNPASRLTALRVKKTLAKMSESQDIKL

Take `O=C(N[C@@H](C1CC1)C(F)(F)F)c1cc(-c2cnn3cc(-c4ccc(F)cc4)cnc23)cs1`: the figures for the inhibition in assay [1] and in assay [2] were 0% and 5%, respectively. Also, the fold change (FC) came out at 0.07 in assay [3] and 0 in assay [4].
Turning to `CNC(=O)c1ccccc1Oc1nc(Nc2cc(OC)c(OC)c(OC)c2)ncc1Br`, the inhibition in assay [5] worked out at 73%; in assay [6], 57%. Also, in [7], the fold change (FC) was determined as 0.07.
On to `CC(C)[C@H](NC(=O)c1cc(-c2cnn3cc(-c4ccc(OCCN5CCCCC5)cc4)cnc23)cs1)C(F)(F)F`, for which the inhibition in assay [8] came to 24%; in [9] it was 2%; in [10] it was 0%.
